Screens (PubChem BioAssay)
KCNK9 block – KCNK9 potassium channel inhibitors, primary screen, HEK293 cells, thallium flux | Potassium channel subfamily K member 9 (Homo sapiens), Q9NPC2 | FluxOR thallium flux fluorescence; active compounds read low | B-score at 10 µM | 310,000 tested, 1.2% active | AID 488922, 2010;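 active = ratio B-score over 3 SD below the library mean, with starting fluorescence within 5 SD of its mean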;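 note: negative B-score means less thallium flux so channel inhibition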
KCNQ1 act – potentiators or activators of KCNQ1 channel, primary screen, cell-based, thallium flux, high-throughput; B-score at 10 µM; Potassium voltage-gated channel subfamily KQT member 1 (Homo sapiens), P51787; CHO-K1 KCNQ1, thallium flux FluxOR fluorescence; active compounds read high; 310,000 tested, 0.35% active;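 active = fluorescence ratio B-score, a plate-corrected score, at least three library SD, with initial intensity B-score within 5 SD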
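assay system = CHO-K1 cells stably expressing KCNQ1 | medium = assay buffer, equal DMSO in all wells | timing = 37 °C overnight plating, 90-min dark dye load, 20-min compound pretreatment | measured by = kinetic FluxOR thallium fluorescence, 10-s 1-Hz baseline, 110-s post-stimulus read | measure = fluorescence change relative to baseline, converted to B score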
KCNK3 block – human KCNK3 channel inhibitors, primary screen, CHO cells, FluxOR thallium flux, B-score; Potassium channel subfamily K member 3 (Homo sapiens), O14649; FluxOR fluorescence; active compounds read low; B-score at 10 µM; 340,000 tested, 0.84% active; AID 602410, 2012;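 active = B-score under library mean minus 4 SD, starting fluorescence ratio at most library mean plus 5 SD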;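 note: more negative B-score means stronger inhibition of thallium flux through KCNK3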
Kir21 block – inhibitors of mouse Kir2.1 inward-rectifier potassium channel. HEK293-Kir2.1, FluxOR thallium flux fluorescence; active compounds read low. B-score at 10 µM. 310,000 tested, 0.85% active;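 active = fluorescence ratio B-score at or below minus 3 SD of library scores, with starting-brightness B-score within 2 SD, cut at about -4.2 in these data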;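 note: channel flux triggered by added potassium and thallium sulfate stimulus; B-score of peak minus minimum fluorescence over baseline after thallium stimulus; more negative B-score means stronger Kir2.1 block with less thallium influx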
hERG rescue – hERG rescue from dofetilide block, primary screen, cell-based, CHO-hERG, FluxOR thallium flux, dofetilide IC70. Voltage-gated inwardly rectifying potassium channel KCNH2 (Homo sapiens), Q12809. dofetilide IC70 present. activation (rescue from dofetilide block), less the hit threshold, % at 10 µM. 310,000 tested, 0.51% active. AID 1511, 2009;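 active = activation above the mean of controls blocked by dofetilide plus 5 SD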;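 note: thallium influx through hERG after potassium depolarization seen as dye fluorescence rise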
Target sequence (Q12809 whole entry, looked up): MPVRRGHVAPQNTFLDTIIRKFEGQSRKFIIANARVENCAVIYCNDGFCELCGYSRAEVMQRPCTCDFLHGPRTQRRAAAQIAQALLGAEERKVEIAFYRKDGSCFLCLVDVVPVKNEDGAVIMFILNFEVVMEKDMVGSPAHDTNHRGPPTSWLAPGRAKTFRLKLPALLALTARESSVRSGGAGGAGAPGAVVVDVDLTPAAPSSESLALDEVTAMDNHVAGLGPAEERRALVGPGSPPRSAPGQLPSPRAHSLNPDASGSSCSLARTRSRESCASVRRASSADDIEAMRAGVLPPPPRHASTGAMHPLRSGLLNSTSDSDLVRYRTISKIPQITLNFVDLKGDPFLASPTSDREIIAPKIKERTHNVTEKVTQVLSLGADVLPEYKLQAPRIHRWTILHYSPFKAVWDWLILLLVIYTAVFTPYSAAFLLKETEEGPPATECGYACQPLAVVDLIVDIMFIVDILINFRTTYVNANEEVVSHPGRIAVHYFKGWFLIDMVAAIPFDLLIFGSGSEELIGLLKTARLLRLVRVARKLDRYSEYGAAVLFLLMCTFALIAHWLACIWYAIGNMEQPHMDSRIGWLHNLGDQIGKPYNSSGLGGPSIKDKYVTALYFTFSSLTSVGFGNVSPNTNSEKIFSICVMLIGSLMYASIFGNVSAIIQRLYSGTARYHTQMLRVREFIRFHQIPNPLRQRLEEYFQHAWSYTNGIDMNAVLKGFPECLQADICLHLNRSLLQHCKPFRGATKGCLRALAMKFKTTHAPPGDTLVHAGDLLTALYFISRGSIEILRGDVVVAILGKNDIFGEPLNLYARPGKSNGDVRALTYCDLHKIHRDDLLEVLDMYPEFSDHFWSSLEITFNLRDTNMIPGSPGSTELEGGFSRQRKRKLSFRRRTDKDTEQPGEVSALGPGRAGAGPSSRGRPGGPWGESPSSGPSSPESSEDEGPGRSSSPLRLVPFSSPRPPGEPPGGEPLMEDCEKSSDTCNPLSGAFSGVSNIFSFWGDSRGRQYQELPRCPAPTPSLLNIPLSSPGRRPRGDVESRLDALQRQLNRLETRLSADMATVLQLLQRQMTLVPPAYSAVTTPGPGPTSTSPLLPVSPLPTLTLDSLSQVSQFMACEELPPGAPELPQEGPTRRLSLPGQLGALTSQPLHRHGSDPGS
KCNQ1 inh – inhibitors of human KCNQ1 channel, primary screen, cell-based, thallium flux, high-throughput; Potassium voltage-gated channel subfamily KQT member 1 (Homo sapiens), P51787; CHO-K1 KCNQ1, FluxOR thallium flux fluorescence; active compounds read high; B-score at 10 µM; 310,000 tested, 1.3% active;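 active = compounds whose thallium flux B-score, printed positive for inhibition, exceeds three library SD while starting fluorescence stays within three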;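 note: channel opened by potassium depolarization with thallium stimulus after 20 min compound exposure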
KCNK9 inh conf – KCNK9 potassium channel inhibitors, confirmation, HEK293 cells, thallium flux, duplicate | shares compounds with KCNK9 block | FluxOR thallium flux fluorescence | inhibition, % at 10 µM | 4,900 tested, 43% active;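 active = thallium signal inhibited by more than 5 SD of the compound-free buffer control wells, on both duplicate plates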
Kir21 sel – mouse Kir2.1 channel inhibition, confirmation, selectivity assay for KCNK9 modulator project, cell-based, HEK293, thallium flux; shares compounds with KCNK9 block; Kir2.1 cells, FluxOR thallium flux fluorescence; inhibition, % at 10 µM; 4,900 tested, 4% active;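 active = thallium signal drop more than 5 SD beyond the mean of the no-compound control wells, seen in both duplicate plates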;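 note: signal is fluorescence rise after thallium addition divided by baseline fluorescence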
KCNK9 uninduced – thallium flux in non-induced HEK293 cells, confirmation, counter-screen for KCNK9 inhibitor project, cell-based, second counter screen, non-induced KCNK9-HEK293; shares compounds with KCNK9 block; FluxOR thallium flux; inhibition, % at 10 µM; 4,900 tested, 40% active;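 active = thallium signal drop beyond 5 SD of the untreated control mean, on both duplicate plates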
KCNK3 inh conf – retest of human KCNK3 channel inhibitors, confirmation, CHO cells, FluxOR thallium flux, triplicate. FluxOR fluorescence; 0% buffer, 100% carvedilol maximal block. 2,400 tested, 99% active. shares compounds with KCNK3 block. ratio percent of control, % at 10 µM;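 active = ratio percent of control, averaged over triplicates, above buffer control mean plus 5 SD, cut at about 64% in these data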;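 note: ratio is the fluorescence rise from min to max over baseline after thallium stimulus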
KCNK3 uninduced – thallium flux inhibition in non-induced cells, primary screen, counter-screen for KCNK3 inhibitor project, cell-based, non-induced KCNK3 line, FluxOR thallium, triplicate | shares compounds with KCNK3 block | non-induced KCNK3 parental cells; active compounds read low | thallium flux ratio (lower = more inhibition) at 10 µM | 2,400 tested, 40% active | AID 651747, 2012;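 active = thallium flux ratio, averaged over three wells, more than 5 SD below the buffer control mean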;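 note: host cells are CHO cells without KCNK3 induction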
Each line names hits and unclear results; the compound was inactive in the other large screens (follow-up assays come after a bar, where shown). A selection: hits, their analogues and other compounds. The true share with any hit is near 3.8%.

COc1ccccc1NC(=O)C(C)OC(=O)CCSc1ccc(F)cc1 (stereo not drawn)	KCNK9 block -16 | KCNK9 inh conf 62% | Kir21 sel inactive | KCNK9 uninduced 30% | KCNK3 inh conf 120 | KCNK3 uninduced inactive
Cc1cc(NC(=O)c2cccc(COc3ccc(Br)cc3)c2)no1	KCNK9 block -11.2, KCNK3 block -8.88 | KCNK9 inh conf inactive | Kir21 sel inactive | KCNK9 uninduced inactive | KCNK3 inh conf 65.3 | KCNK3 uninduced inactive
CCCCC(C(=O)NC1CCCC1)N(Cc1ccco1)C(=O)Cn1nnc(-c2ccc(F)cc2)n1 (stereo not drawn)	KCNK9 block -22, KCNK3 block -12 | KCNK9 inh conf 54% | Kir21 sel inactive | KCNK9 uninduced 37% | KCNK3 inh conf 92 | KCNK3 uninduced inactive
CSCc1c(C(=O)Nc2ccccc2N2CCOCC2)oc2ccccc12	none (no result: KCNK9 block, KCNQ1 act, Kir21 block, hERG rescue, KCNQ1 inh)
COc1ccc(/C(C#N)=C/c2c(-c3ccc(Cl)cc3)nc3c(C)cccn23)cc1	KCNK9 block -11, KCNK3 block -10 | KCNK9 inh conf 42% | Kir21 sel inactive | KCNK9 uninduced 29% | KCNK3 inh conf 101 | KCNK3 uninduced 0.15
COn1c(SCc2cccc(Cl)c2)nc2ccccc2c1=O	KCNK9 block -9.7, KCNK3 block -11 | KCNK9 inh conf 50% | Kir21 sel inactive | KCNK9 uninduced inactive | KCNK3 inh conf 84 | KCNK3 uninduced inactive
O=C(OCc1ccc2c(c1)OCO2)c1cccc(S(=O)(=O)N2CCCCC2)c1	KCNK9 block -19, KCNK3 block -9.3 | KCNK9 inh conf 72% | Kir21 sel inactive | KCNK9 uninduced 30% | KCNK3 inh conf 114 | KCNK3 uninduced inactive
CCCS(=O)(=O)N1CCCC(C(=O)NCc2ccc(C)cc2)C1 (stereo not drawn)	none
c1ccc(N2CCN(c3ncnc4scc(-c5cccs5)c34)CC2)cc1	KCNK9 block -13.3, KCNK3 block -8.88 | KCNK9 inh conf 42.5% | Kir21 sel inactive | KCNK9 uninduced 35.5% | KCNK3 inh conf 148.3 | KCNK3 uninduced 0.111
COCCNC(=O)CN(C(=O)Cn1nnc2ccccc21)c1ccc(C)cc1	none
O=C(Sc1n[nH]c(=O)[nH]c1=O)c1ccccc1	none (no result: KCNK9 block, KCNQ1 act, Kir21 block, hERG rescue, KCNQ1 inh)
CC1(C)Cc2cccc(Oc3cc(NN4CCCCC4)c([N+](=O)[O-])cc3[N+](=O)[O-])c2O1	KCNK9 block -14.4, KCNK3 block -11.7, KCNQ1 inh 6 | KCNK9 inh conf 56.5% | Kir21 sel inactive | KCNK9 uninduced 40.5% | KCNK3 inh conf 87.7 | KCNK3 uninduced inactive
O=C(NN1C(=O)C2C3c4ccccc4C(c4ccccc43)[C@@H]2C1=O)c1ccccc1 (stereo partly drawn)	none
COc1ccc(C(=O)N/C(=C\c2cn(C)c3ccccc23)C(=O)NCCCn2ccnc2)cc1	none
NC(=O)CSc1nc2ccccc2c(=O)n1Cc1ccco1	none
Cc1cccc(NC(=O)CSCC(=O)N2CCN(C(=O)c3ccco3)CC2)c1	none (no result: KCNK9 block, KCNQ1 act, Kir21 block, hERG rescue, KCNQ1 inh)
Cc1cc2c(=O)n(Cc3ccco3)c(SCC(=O)N3CCCc4ccccc43)nc2s1	none | KCNK9 inh conf inactive | Kir21 sel inactive | KCNK9 uninduced inactive
CCCCn1c(N)c(N(CC(C)C)C(=O)c2ccc(-c3ccc([N+](=O)[O-])cc3)o2)c(=O)[nH]c1=O	none
CC(Cc1cccs1)NC(=O)Nc1ccc(Cl)c(Cl)c1 (stereo not drawn)	KCNK9 block -16, KCNK3 block -13 | KCNK9 inh conf 62% | Kir21 sel inactive | KCNK9 uninduced 42% | KCNK3 inh conf 110 | KCNK3 uninduced 0.16
c1ccc(Cc2noc(CN3CCN(C4CCc5ccccc5C4)CC3)n2)cc1 (stereo not drawn)	none | KCNK9 inh conf inactive | Kir21 sel inactive | KCNK9 uninduced inactive
CSCCC(NC(=O)c1ccccc1Cl)C(=O)NCCc1ccccn1 (stereo not drawn)	none (no result: KCNK9 block, KCNQ1 act, Kir21 block, hERG rescue, KCNQ1 inh)
Cc1ccnc2nc(C(=O)OCC(=O)N(Cc3ccccc3)C(C)C)nn12	none (no result: KCNK9 block, KCNQ1 act, Kir21 block, hERG rescue, KCNQ1 inh)
Cc1ccc(CSc2nc3ccccc3c(=O)n2Cc2ccco2)cc1	KCNK9 block -17.7, KCNK3 block -8.93 | KCNK9 inh conf 80.5% | Kir21 sel inactive | KCNK9 uninduced 45.0% | KCNK3 inh conf 115.3 | KCNK3 uninduced 0.158
Clc1ccc(N=c2ssnc2Cl)cc1	none
Cc1ccc(COc2ccsc2C(=O)O)cc1	none (no result: KCNK9 block, KCNQ1 act, Kir21 block, hERG rescue, KCNQ1 inh)
O=C(Nc1cccc(-c2nnc(-c3ccccc3)o2)c1)C1CCCCC1	KCNK9 block -8.77, KCNK3 block -10.9 | KCNK9 inh conf 34.0% | Kir21 sel inactive | KCNK9 uninduced 30.0% | KCNK3 inh conf 95.7 | KCNK3 uninduced inactive
O=C(NCc1cn(-c2ccccc2)nc1-c1ccc(F)cc1)c1cccc([N+](=O)[O-])c1	KCNK9 block -17, KCNK3 block -8.8 | KCNK9 inh conf 78% | Kir21 sel inactive | KCNK9 uninduced 31% | KCNK3 inh conf 104 | KCNK3 uninduced 0.14
CNS(=O)(=O)c1cccc(C(=O)OCC(=O)c2c(N)n(Cc3ccccc3)c(=O)n(C)c2=O)c1	none (no result: KCNK9 block, KCNQ1 act, Kir21 block, hERG rescue, KCNQ1 inh)
CCOc1ccc2c(C)cc(=O)oc2c1OCC	none
Cc1ccc(O)c(C(=O)c2cnc3c(c2)COc2ccccc2-3)c1	KCNK9 block -15 | KCNK9 inh conf 41% | Kir21 sel inactive | KCNK9 uninduced 28% | KCNK3 inh conf 96 | KCNK3 uninduced inactive
COc1ccc(C(=O)N2CCCC(Nc3ccc(C(C)C)cc3)C2)c(OC)n1 (stereo not drawn)	none | KCNK9 inh conf inactive | Kir21 sel inactive | KCNK9 uninduced inactive
Nc1ccc(C(=O)N2N=C(c3ccccc3)CC2(O)C(F)(F)F)cc1 (stereo not drawn)	none
CC1=Nc2cc(C(=O)N3CCCCC3)ccc2Sc2ccc(C)cc21	none | KCNK9 inh conf inactive | Kir21 sel inactive | KCNK9 uninduced inactive
